Laboratory results published in paper PMC4066744 (Nucleic Acids Research, 2014).
One block for each molecule: values may come before it.

Experiments:
[1] = target: KIX domain from mouse CBP 586-672 (mouse) (UniProt P45481); test: fluorescence polarisation
[2] = target: KIX domain of CBP/p300 (mouse CBP 586–672) (Mus musculus, UniProt P45481); assay type: binding; details: for decrease in affinity for the KIX domain relative to native E2A AD2–1: mutant peptide versus wild-type E2A AD2–1, fluorescence anisotropy titration
KIX domain of CBP/p300 (mouse CBP 586–672), sequence (P45481 586-672): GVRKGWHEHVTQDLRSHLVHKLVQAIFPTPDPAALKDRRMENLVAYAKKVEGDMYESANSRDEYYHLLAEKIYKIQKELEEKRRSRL
Procedure, shortened: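 Mouse CBP KIX (586–672), E. coli BL21(DE3)-expressed, purified, with final size exclusion in 20 mM MES pH 6.0, 1 mM β-mercaptoethanol (same buffer for titration). KIX spiked with 100 nM FITC-peptide titrated into that peptide. Ex 492/em 523 nm; three readings per injection averaged. Kd from quadratic one-site fit plus linear non-specific term. Mutant-peptide series run in triplicate; mean ± standard error.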

[3] = target: KIX^ΔPCETsite (Phe612Ala/Asp622Ala/Arg624Ala/Lys667Glu quadruple KIX mutant) (Mus musculus, UniProt P45481, D622A/F612A/K667E/R624A); assay type: binding; details: 250 μM versus 17 μM
KIX^ΔPCETsite (Phe612Ala/Asp622Ala/Arg624Ala/Lys667Glu quadruple KIX mutant), sequence (P45481 586-672 F612A/D622A/R624A/K667E): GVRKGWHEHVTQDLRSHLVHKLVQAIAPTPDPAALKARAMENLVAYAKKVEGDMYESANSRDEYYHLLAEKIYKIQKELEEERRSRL

[4] = target: KIX domain from mouse CBP 586-672 (mouse, UniProt P45481 586-672); test: NMR titration
KIX domain from mouse CBP 586-672, sequence (P45481 586-672): as the sequence (P45481 586-672) above

KIX domain from mouse CBP 586-672 (mouse), sequence (P45481 586-672): as above

Molecule: E2A AD2-1 His402Ala FITC-labelled synthetic mutant peptide (from UniProt P15923 394-407)
Kd [1]: 13.5 µM

Molecule: Ac-EDHLDEAIHVLRSHY-NH2 [E2A AD2–1 (C-terminal tyrosine)]
Kd [2]: 21 ± 5 µM

Molecule: E2A AD2-1 Ala400Leu FITC-labelled synthetic mutant peptide (from UniProt P15923 394-407)
Kd [1]: 7.2 µM

Molecule: Ac-EDHLDEAIHVLRSHAVGTAGDMHTLLP-NH2 [E2A AD2–1/2]
Kd [2]: 21 ± 3 µM

Molecule: E2A AD2-1 Ile401Ala FITC-labelled synthetic mutant peptide (from UniProt P15923 394-407)
Kd [1]: 106 µM

The next lines start with the values.

Kd [1]: 102 µM
Molecule: E2A AD2-1 Leu397Ala FITC-labelled synthetic mutant peptide (from UniProt P15923 394-407)

decrease in affinity for the KIX domain relative to native E2A AD2–1 [2]: 6 fold
Molecule: Ac-EDHADEAIHVLRSH-NH2 (N-terminus and C-terminus assumed) [E2A AD2–1 Leu397Ala]

Kd [1]: 86 µM
Molecule: E2A AD2-1 Leu404Ala FITC-labelled synthetic mutant peptide (from UniProt P15923 394-407)

decrease in affinity of KIX^ΔPCETsite mutant relative to native KIX [3]: 15 fold
Molecule: Ac-EDHLDEAIHVLRSH-NH2 [E2A AD2–1]

decrease in affinity for the KIX domain relative to native E2A AD2–1 [2]: approximately 5 fold
Molecule: Ac-EDHLDEAIHVARSH-NH2 (N-terminus and C-terminus assumed) [E2A AD2–1 Leu404Ala]

binding result [4]: binds
Molecule: EDHLDEAIHVLRSHAVGTAGDMHTLLP [Unfused recombinant E2A AD2-1/2 (E2A residues 394-420)]
